Reference: ChEMBL document CHEMBL4270642, “Boronic ester-linked macrocyclic lipopeptides as serine protease inhibitors targeting Escherichia coli type I signal peptidase” (Eur J Med Chem, 2018)
≈ marks a conversion by molar mass, not a printed value. Square brackets hold non-standard residues; d marks the D form. Peptide text beside a SMILES is read from it. * marks the point of attachment. Benzoyl(4-(4-hexylphenyl)) = CCCCCCc1ccc(-c2ccc(C(=O)*)cc2)cc1; boroAla = C[C@H](N*)B(O)O; Orn = NCCC[C@H](N)C(=O)O

Tests used:
[1] = Hemolytic activity in human RBC at 100 uM after 45 mins by spectrophotometric method relative to control; assay type: ADME, cell-based, Erythrocyte; conditions: red blood cells (erythrocytes), read-out: Activity
How it was run: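 Heparinized human blood; red cells washed three times in Tyrode buffer pH 7.4. Compound at 100 µM final with 1% DMSO and 50% RBC, shaken (250 rpm) 45 min at 37 °C. Cells pelleted (1000 × g, 10 min); supernatant haemoglobin at 540 nm. Percent lysis relative to buffer-only and 2% Triton X-100 controls.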

Signal peptidase I = Signal peptidase I (Escherichia coli K-12, UniProt P00803); assay: Inhibition of Escherichia coli type 1 signal peptidase lepB preincubated for 10 mins followed by Dabcyl-VGGTATAYGAFSRPGLE-(EDANS)-OH substrate addition measured after 2 hrs by FRET based assay
How it was run: (§1)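 EcLepB (about 50 nM estimated) preincubated 10 min with compound. Reaction started with Dabcyl/EDANS FRET peptide at 8 µM final (Km 20 µM). Fluorescence followed continuously at 535 nm, 22 °C, for 2 h. Cleavage rates plotted against inhibitor concentration; IC50 from non-linear regression of sigmoidal dose-response curves.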

Escherichia coli [2] = assay: Antibacterial activity against Escherichia coli ATCC 25922 after 16 to 20 hrs by broth microdilution method; assay type: functional
How it was run: (§2)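 Broth microdilution in cation-adjusted Mueller-Hinton II per EUCAST/CLSI; two-fold compound series 64 down to 0.25 µg/mL final. Inoculum from fresh colonies (non-selective agar, 18-24 h, 35 ± 2 °C), adjusted to 0.5 McFarland, diluted to about 5 × 10^5 CFU/mL final. Static incubation 16-20 h at 35 ± 2 °C; MIC read visually as complete growth inhibition against medium-only wells.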

Escherichia coli [3] = assay: Antibacterial activity against tolC deficient Escherichia coli CH3130 after 16 to 20 hrs by broth microdilution method; assay type: functional; how it was run: as §2
Escherichia coli [4] = assay: Antibacterial activity against Escherichia coli D22 CGSG 5163 harboring Ips mutant after 16 to 20 hrs by broth microdilution method; assay type: functional
How it was run: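 Broth microdilution in cation-adjusted Mueller-Hinton II broth, following EUCAST and CLSI guidelines. Two-fold series at final concentrations 64 down to 0.25 µg/mL, with medium-only and growth controls. Inoculum from fresh colonies (18-24 h, 35 °C ± 2 °C) adjusted to 0.5 McFarland, final ≈5 × 10^5 CFU/mL. Plates incubated unshaken 16-20 h at 35 °C ± 2 °C. MIC read visually as complete inhibition of growth.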

Pseudomonas aeruginosa [5] = assay: Antibacterial activity against Pseudomonas aeruginosa PAO1 after 16 to 20 hrs by broth microdilution method; assay type: functional; how it was run: as §2
Pseudomonas aeruginosa [6] = assay: Antibacterial activity against efflux defective Pseudomonas aeruginosa PAO750 after 16 to 20 hrs by broth microdilution method; assay type: functional; how it was run: as §2
Klebsiella pneumoniae = assay: Antibacterial activity against Klebsiella pneumoniae ATCC 13883 after 16 to 20 hrs by broth microdilution method; assay type: functional; how it was run: as §2
HepG2 = assay: Cytotoxicity against human HepG2 cells after 72 hrs by FMSA; assay type: cell-based; conditions: HepG2, 72 h
How it was run: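 HepG2 (ATCC) grown in EMEM with 10% FBS, pen/strep, 2 mM L-glutamine, used up to 20 passages. Seeded at 1000 cells/well, cultured overnight, then dosed acoustically from DMSO stocks. Eight two-fold dilutions in duplicate from top 64 or 32 µM; 72 h at 37 °C, 5% CO2. Fluorescein diacetate hydrolysis read at ex 485/em 530 nm; IC50 by non-linear regression.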

Acinetobacter baumannii = assay: Antibacterial activity against Acinetobacter baumannii ATCC 19606 after 16 to 20 hrs by broth microdilution method; assay type: functional; conditions: ATCC 19606 = CIP 70.34 = JCM 6841; how it was run: as §2
Staphylococcus aureus = assay: Antibacterial activity against Staphylococcus aureus ATCC 29213 after 16 to 20 hrs by broth microdilution method; assay type: functional; how it was run: as §2
[7] = biological target: Signal peptidase I (Escherichia coli K-12) (UniProt P00803); assay: Inhibition of Escherichia coli type 1 signal peptidase lepB assessed as residual activity at 10 uM preincubated for 10 mins followed by Dabcyl-VGGTATAYGAFSRPGLE-(EDANS)-OH substrate addition measured after 2 hrs by FRET based assay (reference value: 100%); how it was run: as §1
[8] = biological target: Signal peptidase I (Escherichia coli K-12) (UniProt P00803); assay: Inhibition of Escherichia coli type 1 signal peptidase lepB assessed as residual activity at 5 uM preincubated for 10 mins followed by Dabcyl-VGGTATAYGAFSRPGLE-(EDANS)-OH substrate addition measured after 2 hrs by FRET based assay (reference value: 100%); how it was run: as §1
[9] = biological target: Signal peptidase I (Escherichia coli K-12) (UniProt P00803); assay: Inhibition of Escherichia coli type 1 signal peptidase lepB assessed as residual activity at 2.5 uM preincubated for 10 mins followed by Dabcyl-VGGTATAYGAFSRPGLE-(EDANS)-OH substrate addition measured after 2 hrs by FRET based assay (reference value: 100%); how it was run: as §1
[10] = biological target: Signal peptidase I (Escherichia coli K-12) (UniProt P00803); assay: Inhibition of Escherichia coli type 1 signal peptidase lepB assessed as residual activity at 1.25 uM preincubated for 10 mins followed by Dabcyl-VGGTATAYGAFSRPGLE-(EDANS)-OH substrate addition measured after 2 hrs by FRET based assay (reference value: 100%); how it was run: as §1
[11] = biological target: Signal peptidase I (Escherichia coli K-12) (UniProt P00803); assay: Inhibition of Escherichia coli type 1 signal peptidase lepB assessed as residual activity at 0.625 uM preincubated for 10 mins followed by Dabcyl-VGGTATAYGAFSRPGLE-(EDANS)-OH substrate addition measured after 2 hrs by FRET based assay (reference value: 100%); how it was run: as §1
[12] = biological target: Signal peptidase I (Escherichia coli K-12) (UniProt P00803); assay: Inhibition of Escherichia coli type 1 signal peptidase lepB assessed as residual activity at 0.3125 uM preincubated for 10 mins followed by Dabcyl-VGGTATAYGAFSRPGLE-(EDANS)-OH substrate addition measured after 2 hrs by FRET based assay (reference value: 100%); how it was run: as §1
[13] = biological target: Signal peptidase I (Escherichia coli K-12) (UniProt P00803); assay: Inhibition of Escherichia coli type 1 signal peptidase lepB assessed as residual activity at 0.1563 uM preincubated for 10 mins followed by Dabcyl-VGGTATAYGAFSRPGLE-(EDANS)-OH substrate addition measured after 2 hrs by FRET based assay (reference value: 100%); how it was run: as §1
[14] = biological target: Signal peptidase I (Escherichia coli K-12) (UniProt P00803); assay: Inhibition of Escherichia coli type 1 signal peptidase lepB assessed as residual activity at 0.0781 uM preincubated for 10 mins followed by Dabcyl-VGGTATAYGAFSRPGLE-(EDANS)-OH substrate addition measured after 2 hrs by FRET based assay (reference value: 100%); how it was run: as §1
[15] = biological target: Signal peptidase I (Escherichia coli K-12) (UniProt P00803); assay: Inhibition of Escherichia coli type 1 signal peptidase lepB assessed as residual activity at 0.0391 uM preincubated for 10 mins followed by Dabcyl-VGGTATAYGAFSRPGLE-(EDANS)-OH substrate addition measured after 2 hrs by FRET based assay (reference value: 100%); how it was run: as §1
[16] = biological target: Signal peptidase I (Escherichia coli K-12) (UniProt P00803); assay: Inhibition of Escherichia coli type 1 signal peptidase lepB assessed as residual activity at 0.0195 uM preincubated for 10 mins followed by Dabcyl-VGGTATAYGAFSRPGLE-(EDANS)-OH substrate addition measured after 2 hrs by FRET based assay (reference value: 100%); how it was run: as §1
[17] = biological target: Signal peptidase I (Escherichia coli K-12) (UniProt P00803); assay: Inhibition of Escherichia coli type 1 signal peptidase lepB assessed as residual activity at 0.0098 uM preincubated for 10 mins followed by Dabcyl-VGGTATAYGAFSRPGLE-(EDANS)-OH substrate addition measured after 2 hrs by FRET based assay (reference value: 100%); how it was run: as §1
[18] = biological target: Signal peptidase I (Escherichia coli K-12) (UniProt P00803); assay: Inhibition of Escherichia coli type 1 signal peptidase lepB assessed as residual activity at 0.0049 uM preincubated for 10 mins followed by Dabcyl-VGGTATAYGAFSRPGLE-(EDANS)-OH substrate addition measured after 2 hrs by FRET based assay (reference value: 100%); how it was run: as §1
[19] = biological target: Signal peptidase I (Escherichia coli K-12) (UniProt P00803); assay: Inhibition of Escherichia coli type 1 signal peptidase lepB assessed as residual activity at 0.0024 uM preincubated for 10 mins followed by Dabcyl-VGGTATAYGAFSRPGLE-(EDANS)-OH substrate addition measured after 2 hrs by FRET based assay (reference value: 100%); how it was run: as §1
[20] = biological target: Signal peptidase I (Escherichia coli K-12) (UniProt P00803); assay: Inhibition of Escherichia coli type 1 signal peptidase lepB assessed as residual activity at 0.0012 uM preincubated for 10 mins followed by Dabcyl-VGGTATAYGAFSRPGLE-(EDANS)-OH substrate addition measured after 2 hrs by FRET based assay (reference value: 100%); how it was run: as §1
[21] = biological target: Signal peptidase I (Escherichia coli K-12) (UniProt P00803); assay: Inhibition of Escherichia coli type 1 signal peptidase lepB assessed as residual activity at 0.0006 uM preincubated for 10 mins followed by Dabcyl-VGGTATAYGAFSRPGLE-(EDANS)-OH substrate addition measured after 2 hrs by FRET based assay (reference value: 100%); how it was run: as §1

Sequence of Signal peptidase I (Escherichia coli K-12) (P00803 whole entry): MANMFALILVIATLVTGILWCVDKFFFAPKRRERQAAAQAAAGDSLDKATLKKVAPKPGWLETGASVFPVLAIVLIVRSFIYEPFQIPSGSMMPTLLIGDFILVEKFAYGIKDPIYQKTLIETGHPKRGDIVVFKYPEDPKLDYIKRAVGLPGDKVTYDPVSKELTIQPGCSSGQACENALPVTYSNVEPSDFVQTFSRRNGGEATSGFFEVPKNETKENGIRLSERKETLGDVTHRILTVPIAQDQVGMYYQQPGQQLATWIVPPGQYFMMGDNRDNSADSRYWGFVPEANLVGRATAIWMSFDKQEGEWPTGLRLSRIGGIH
Sequence of Signal peptidase I (P00803 whole entry): as above

`CCCCCCc1ccc(-c2ccc(C(=O)N[C@@H](CCCN)C(=O)N[C@H](C(=O)N[C@@H](C)C(=O)N[C@@H](CC(N)=O)C(=O)N[C@@H](C)B(O)O)[C@@H](C)O)cc2)cc1` ({Benzoyl(4-(4-hexylphenyl))}-[Orn]TAN-boroAla) showed a hemolysis at 0.75 h, 100 µM [1] of 4.8%, an IC50 (Signal peptidase I) of 0.052 µM and an MIC (Escherichia coli [2]) of 8 µg/mL (≈ 10.6 µM). The MIC (Escherichia coli [3]) was 1 µg/mL (≈ 1.33 µM), the MIC (Escherichia coli [4]) was 0.5 µg/mL (≈ 0.663 µM) and the MIC (Pseudomonas aeruginosa [5]) was 64 µg/mL (≈ 84.9 µM). For the same compound, the MIC (Pseudomonas aeruginosa [6]) was 16 µg/mL (≈ 21.2 µM), the MIC (Klebsiella pneumoniae) was 2 µg/mL (≈ 2.65 µM) and the IC50 (HepG2) was 10.1 µM. The MIC (Acinetobacter baumannii) was 4 µg/mL (≈ 5.31 µM), the MIC (Staphylococcus aureus) was 0.025 µg/mL (≈ 0.0332 µM) and the Activity [7] was 5.8%. It also gave an Activity [8] of 6.7%, an Activity [9] of 8.8% and an Activity [10] of 15.6%. It also gave an Activity [11] of 20.6%, an Activity [12] of 20.3% and an Activity [13] of 19.2%. For the same compound, the Activity [14] was 25.7%, the Activity [15] was 57.5% and the Activity [16] was 84.8%. It also gave an Activity [17] of 89.3%, an Activity [18] of 93.9% and an Activity [19] of 87%. The Activity [20] was 97.7% and the Activity [21] was 95.9%.

`CCCCCCc1ccc(-c2ccc(C(=O)N[C@@H](CCCN)C(=O)N[C@H](C(=O)N[C@@H](C)C(=O)N[C@H]3Cc4cn(nn4)CCN4C[C@@H]5OB(O[C@@H]5C4)[C@H](C)NC3=O)[C@@H](C)O)cc2)cc1` showed a hemolysis at 0.75 h, 100 µM [1] of 10.1%, an IC50 (Signal peptidase I) of 0.104 µM and an MIC (Escherichia coli [2]) of 64 µg/mL (≈ 73.5 µM). The MIC (Escherichia coli [3]) was 16 µg/mL (≈ 18.4 µM), the MIC (Escherichia coli [4]) was 32 µg/mL (≈ 36.7 µM) and the MIC (Pseudomonas aeruginosa [5]) was > 64 µg/mL. For the same compound, the MIC (Pseudomonas aeruginosa [6]) was > 64 µg/mL, the MIC (Klebsiella pneumoniae) was 64 µg/mL (≈ 73.5 µM) and the IC50 (HepG2) was 9.5 µM. For the same compound, the MIC (Acinetobacter baumannii) was 32 µg/mL (≈ 36.7 µM), the MIC (Staphylococcus aureus) was 32 µg/mL (≈ 36.7 µM) and the Activity [7] was 17.8%. The Activity [8] was 26.7%, the Activity [9] was 29.8% and the Activity [10] was 32.9%. The Activity [11] was 36.3%, the Activity [12] was 38.8% and the Activity [13] was 47.2%. It also gave an Activity [14] of 61.4%, an Activity [15] of 63.8% and an Activity [16] of 71.3%. The Activity [17] was 77.9%, the Activity [18] was 77% and the Activity [19] was 79.9%. It also gave an Activity [20] of 80.6% and an Activity [21] of 97.3%.
